# Compound activity from PubChem.
# Mdm2-MdmX inh: inhibitors of human Mdm2-MdmX association, primary screen, cell-based, luminescence, split luciferase, SaOS-2, uHTS; Protein Mdm4 (Homo sapiens) + E3 ubiquitin-protein ligase Mdm2 (Homo sapiens), …; SaOS-2 split-luciferase Mdm2/MdmX complementation; inhibition, % at 8 µM; 330,000 tested, 3% active; AID 485346, 2010;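 active means inhibition of at least 50% at 8 µM in the primary screen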
# Target sequence (O15151 whole entry, looked up): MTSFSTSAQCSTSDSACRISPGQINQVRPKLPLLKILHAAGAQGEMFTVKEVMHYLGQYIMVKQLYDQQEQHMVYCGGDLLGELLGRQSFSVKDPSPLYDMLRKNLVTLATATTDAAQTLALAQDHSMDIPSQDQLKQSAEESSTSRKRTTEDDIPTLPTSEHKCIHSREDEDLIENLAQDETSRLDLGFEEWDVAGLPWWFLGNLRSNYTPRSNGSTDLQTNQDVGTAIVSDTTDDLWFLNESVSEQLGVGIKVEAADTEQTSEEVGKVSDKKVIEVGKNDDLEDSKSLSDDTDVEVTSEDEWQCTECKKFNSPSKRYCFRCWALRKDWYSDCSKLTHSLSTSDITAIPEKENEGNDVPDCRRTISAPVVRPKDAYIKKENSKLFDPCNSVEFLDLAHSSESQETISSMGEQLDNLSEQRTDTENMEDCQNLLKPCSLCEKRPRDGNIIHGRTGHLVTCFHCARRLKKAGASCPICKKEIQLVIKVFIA
# Target sequence (Q00987 whole entry, looked up): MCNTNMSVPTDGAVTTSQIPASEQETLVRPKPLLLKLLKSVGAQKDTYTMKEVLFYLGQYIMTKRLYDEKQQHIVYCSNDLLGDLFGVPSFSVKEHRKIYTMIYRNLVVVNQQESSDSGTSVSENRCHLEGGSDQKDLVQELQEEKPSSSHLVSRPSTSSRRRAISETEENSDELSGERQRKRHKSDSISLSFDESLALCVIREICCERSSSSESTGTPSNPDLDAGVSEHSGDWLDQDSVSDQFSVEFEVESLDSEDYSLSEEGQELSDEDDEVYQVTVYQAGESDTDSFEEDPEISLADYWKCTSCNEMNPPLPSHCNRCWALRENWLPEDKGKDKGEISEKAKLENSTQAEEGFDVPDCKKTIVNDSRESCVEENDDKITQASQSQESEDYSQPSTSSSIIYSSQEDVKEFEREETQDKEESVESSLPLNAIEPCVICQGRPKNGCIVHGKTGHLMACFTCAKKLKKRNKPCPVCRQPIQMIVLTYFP
# T cruzi repl: inhibitors of intracellular T. cruzi growth, primary screen, luminescence, NIH3T3 host cells | inhibition, % (no concentration beside the values) | T. cruzi beta-gal in NIH3T3, 90 h | AID 1885, 2009 | 300,000 tested, 1.4% active;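 active means mean inhibition across valid replicates above about 55%, limit read from the data; inconclusive means mean below that limit but half or more replicates reach it; inactive means mean below it, under half of replicates reach it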;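 further: signal also drops with host cell toxicity which is not excluded here; higher percent means less beta-gal luminescence so fewer parasites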
#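 compound dosing = single 50 nL compound addition per well in DMSO | material = NIH/3T3 host cells with β-galactosidase reporter T. cruzi | input = 5,000 host fibroblasts per well | timing = ≥90 h infection period, 3 h prior cell attachment | read-out basis = percent inhibition of parasite-derived β-gal signal | detection = GalScreen β-gal luminescence, detergent lysis, 60 min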
# SKKanGAS inh: S. pyogenes SKKanGAS growth inhibitors in kanamycin, primary screen, streptokinase expression inhibitor project, SKKanGAS strain, BacTiter-Glo luminescence. 6 h. inhibition, % at 7.5 µM. 300,000 tested, 1.3% active. AID 1662, 2009;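 active means mean replicate score, as percent of positive control median, at least 50; inconclusive means mean below 50 but one replicate at or above 50; inactive means mean and every replicate below 50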;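 further: strain carries kanamycin resistance gene driven by streptokinase promoter and grows in 40 µg/ml kanamycin; loss of luminescence reflects streptokinase promoter inhibition or plain growth inhibition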
# CSC inhib: cancer stem cell viability inhibitors, primary screen, luminescence; cancer stem cell-like cells viability; inhibition, % at 7.5 µM; 300,000 tested, 1.1% active; AID 2717, 2010; in the data active means inhibition above about 75%; inconclusive means no clear call, values can overlap the other calls; tested in HMLE shEcad cells
# aSyn 5UTR inh: MLPCN primary screen, SNCA 5' untranslated region; inhibition, % (tested at 7.5 µM); alpha-synuclein 5'UTR reporter, inhibitor activity; AID 1813, 2009; 300,000 tested, 0.82% active; in the data active means inhibition above about 60%; inconclusive means no clear call, values can overlap the other calls;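 further: H4 neuroglioblastoma cells stably carrying SNCA 5'UTR luciferase fusion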
# Mdm2-MdmX conf: Mdm2-MdmX complex disruptors, retested hits, confirmation, luminescence, single concentration | shares compounds with Mdm2-MdmX inh | Mdm2-MdmX binding, luminescent assay | AID 489028, 2010 | 10,000 tested, 55% active | inhibition, % at 8 µM; in the data active means inhibition above about 40%
# Full FLuc ctr: full-length luciferase signal inhibition, confirmation, counter-screen for Mdm2/MdmX interaction inhibitor project, cell-based, single concentration, SaOS-2 | shares compounds with Mdm2-MdmX inh | SaOS-2 full-length luciferase counterscreen, luminescence | inhibition, % at 8 µM | 6,200 tested, 77% active;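 active means mean inhibition at 8 µM reaching about 37%, which flags the compound as non-specific, limit read from the data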;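 further: p53-null SaOS-2 cells with luciferase driven by a doxycycline-inducible promoter; compound on cells about two nights before reading with doxycycline added after day one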
# Numbers stand for hits; - = inactive; ? = inconclusive; . = not tested or not shown. Shown are actives, neighbours in structure and some others; about 5.4% of the full set was active somewhere.
SMILES,Mdm2-MdmX inh,T cruzi repl,SKKanGAS inh,CSC inhib,aSyn 5UTR inh,Mdm2-MdmX conf,Full FLuc ctr
O=C1/C(=C\c2cccc(O)c2O)SC(=S)N1Cc1ccccc1,72,-,93,86,-,57,-
COc1ccc(-c2n[nH]c(C(F)(F)F)c2-c2cc3ccccc3o2)c(O)c1,80.6,-,98.9,102.4,-,43.0,47.0
CCN1CCN(c2ccc(S(=O)(=O)N3CCCCC3)cc2NC(=O)c2cc3ccccc3o2)CC1,62,76,-,-,-,-,.
CCOC(=O)C1=C(C)NC(C)=C(C(=O)OC)C1c1cccc([N+](=O)[O-])c1 (stereo not given),-,-,-,-,-,.,.
CC1CCc2c(N3CCC(O)CC3)c(F)cc3c(=O)c(C(=O)O)cn1c23 (stereo not given),-,.,.,-,.,.,.
COCCNC(=O)C(=O)Nc1ccc2c(c1)N(S(=O)(=O)c1cccs1)CCC2,55.6,-,-,.,-,72.2,63.9
O=C(Nc1ccc(NC(=S)NC(=O)C(c2ccccc2)c2ccccc2)cc1)c1ccccc1,51.5,-,-,-,-,49.4,42.0
COc1cc(C(=O)NC2CCCc3ccccc32)cc(OC)c1C (stereo not given),-,-,-,-,-,.,.
Cc1cc(N)c2cc(NC(=O)/C=C/c3ccccc3Cl)ccc2n1,100,-,-,141,107,100,51
CCOc1ccc2nc(C)cc(Nc3ccc(N4CCOCC4)cc3)c2c1,-,-,-,-,-,-,.
O=C(CN1C(=O)/C(=C/c2ccc(Cl)cc2)SC1=S)NC1C=CS(=O)(=O)C1 (stereo not given),-,-,-,-,-,.,.
COc1ccc(CCNC(=O)C(=O)NCC2CCCN2S(=O)(=O)c2ccccc2)cc1OC (stereo not given),51.8,-,-,-,-,-,.
COc1ccc(/C=C/c2ccccc2)cc1[C@H]1[C@H]2C=CC[C@@H](C)[C@@H]2C(=O)N1Cc1ccccc1,-,?,-,-,-,-,.
Cc1ccc2[nH]c(C)c(/C=C/c3cc[n+](C)cc3)c2c1,74.1,56.9,-,-,-,67.3,53.6
Cc1ccccc1OCCC(=O)NNC(=O)c1ccccc1F,-,.,.,-,.,.,.
O=C(NC(O)C(=O)c1ccccc1)c1ccccn1 (stereo not given),-,-,-,.,-,.,.
NC(=O)c1ccc(N=Nc2c(-c3ccccc3)[nH]n(-c3ccccc3)c2=O)cc1,93,-,-,-,-,85,108
C[n+]1ccc(/C=C/c2c[nH]c3ccc(F)cc23)cc1,-,?,-,-,-,.,.
COc1cccc(-n2sc3c(c2=S)-c2cc(OC)ccc2NC3(C)C)c1,51,-,-,-,-,-,76
COc1ccc(/C=N/NC(=O)CCn2cnc(-c3ccccc3)c2-c2ccccc2)cc1,58,-,105,-,?,72,96
NS(=O)(=O)c1ccc(CCNC(=S)NC(=O)c2ccccc2Br)cc1,-,.,.,-,.,.,.
CCOC(=O)C1Nc2ccc(C(F)(F)F)cc2C2c3ccccc3CC12 (stereo not given),97,-,-,-,-,70,43
CC[C@@H]1CC=C[C@H]2[C@H]1C(=O)N(Cc1ccccc1)[C@H]2c1ccoc1,69.0,-,-,86.4,-,-,.
Cc1nn(-c2ccccc2)c(Cl)c1C(=O)N1CCN(c2ncnc3c2cnn3-c2ccccc2)CC1,97,-,-,-,-,88,58
COc1cc(/C=C(\C#N)C(=O)Nc2cc(C(F)(F)F)ccc2Cl)ccc1OCC(=O)Nc1cccc(C(F)(F)F)c1,-,-,-,-,-,.,.
SMILES,Mdm2-MdmX inh,T cruzi repl,SKKanGAS inh,CSC inhib,aSyn 5UTR inh,Mdm2-MdmX conf,Full FLuc ctr
COc1ccc(C)cc1NC(=O)C1CCN(C(=O)c2ccc(C(C)(C)C)cc2)CC1,-,-,-,.,-,.,.
Cc1cccc(C(=O)NCC(c2cccs2)N2CCOCC2)c1 (stereo not given),-,?,-,-,-,.,.
COc1cc(OC)c(C2=NOC(C(=O)NCc3cccs3)C2)cc1Cl (stereo not given),53.5,-,-,-,-,50.8,59.2
Cc1ccc(-c2n[nH]c(=S)n2/N=C/c2c(C)nn(-c3ccccc3)c2C)cc1,-,-,-,-,-,.,.
O=C(NCC1CCCO1)C(=O)N/N=C\c1ccc2c(c1)OCO2 (stereo not given),-,-,-,-,-,.,.
CCOc1ccc(/C=N/n2c(COc3ccccc3)n[nH]c2=S)cc1OC,-,-,-,-,-,.,.
S=C(Nc1ccccc1)Nc1nc2ccccc2n1CCOc1ccc(Br)cc1,95,-,-,107,-,-,.
Cc1ccc(C(Sc2ccccc2)C(Cn2cncn2)C(=O)c2ccccc2)cc1 (stereo not given),-,-,-,-,-,.,.
CC(=O)Oc1ccc(NC(=O)CSc2ccccc2)cc1,-,-,-,-,-,.,.
Cc1ccc(-c2ccccc2[C@@H]2C[C@H]3CN(C)C(=O)[C@]34CCCN24)o1,-,-,-,-,-,.,.
CC(C)c1ccc(-c2nc3ccccc3s2)cc1,87,-,-,-,98,88,-
COc1ccc(CNC(=O)C(=O)NCCC2CCCCN2S(=O)(=O)c2ccccc2)cc1 (stereo not given),-,-,-,-,-,.,.
O=C(COC(=O)C1CCC(=O)N1)Nc1cccc([N+](=O)[O-])c1 (stereo not given),-,.,.,-,.,.,.
COc1ccc(-c2nc(-c3ccccc3)c(-c3cccs3)[nH]2)cc1OC,-,-,-,-,-,.,.
CCCNC(=O)C(Cc1ccccc1F)NC(=O)c1ccc(C#N)cc1 (stereo not given),-,.,.,-,.,.,.
CCOC(=O)c1c(C)oc2c1c(C(c1cccnc1)N1CCOCC1)c(O)c1ccccc12 (stereo not given),75.6,-,-,82.9,-,-,.
CCOC(=O)Cc1csc(NC(=O)C(C)(C)CC)n1,-,-,-,-,-,.,.
CCN1CCN(c2ccc(S(=O)(=O)N3CCOCC3)cc2NC(=O)/C=C/c2ccc(C)cc2)CC1,-,-,-,-,-,.,.
COC(=O)C1=C(C)N(c2ccc(Cl)c(Cl)c2)C(=O)C1,97,-,-,-,-,-,.
Cc1cc(C)c(NC(=O)c2cccc3c2C(=O)N(C2CCCCC2)C3)c(C)c1,63,-,-,-,-,-,.
Cn1c(=O)c(C#N)c(-c2ccc(F)cc2)c2cc(C(=O)c3cc(Cl)cc(Cl)c3O)cnc21,83,-,99,124,-,87,-
NNC(=O)c1cc2sccc2s1,-,-,-,-,-,.,.
CC1=Nc2ccccc2/C1=C/c1sc(=N)n(-c2nccs2)c1O,99,63,98,111,63,67,-
CCN1CCN(c2ncnc3scc(-c4ccc(OC)cc4)c23)CC1,-,-,-,-,-,.,.
C/C(Cl)=C\Cn1c(O)c(N=NC(N)=S)c2cc(Br)ccc21,75,77,80,.,70,49,74
CC[C@H](C)[C@@H](CN[C@H](C)CNC)NCCC(c1ccccc1)c1ccccc1,98.9,-,-,-,-,93.4,-
